Experimental data collected from several papers.
Lines come from different studies, so protocols differ.
Target: BMP-2-inducible protein kinase (BMP2K, Homo sapiens, UniProt Q9NSY1)

Structure (SMILES) | assay | setting | remaining binding [%]
Cc1cnc(Nc2ccc(C(=O)N3CCC(N4CCCC4)CC3)cc2)nc1-c1cc2ccccc2s1 | binding, competition with immobilised ligand | 1 µM | 0.2
O=C(O)[C@H]1[C@H](Cn2nnc3ccccc3c2=O)CC[C@@H]1C(=O)c1ccc(OCCC2CCOCC2)cc1 | cell-free assay, competition with immobilised ligand | 1 µM | 86
CCN1CCN(Cc2ccc(C(=O)Nc3ccc(C)c(Oc4ccc5c(c4)CC(=O)N5)c3)cc2C(F)(F)F)CC1 | binding, competition with immobilised ligand | 1 µM | 100
O=C(N1CCS(=O)(=O)CC1)N1C[C@H](c2ccc(OC(F)(F)F)cc2)C[C@H](c2nc(C3CC3)no2)C1 | cell-free assay, competition with immobilised ligand | 1 µM | 97
CNC(=O)[C@@H]1CC[C@@H](n2c(-c3ccc4cnccc4c3)nc3ccc(C(=O)NCc4cccc(C(N)=O)c4)cc32)C1 | binding, competition with immobilised ligand | 1 µM | 95
CNC(=O)c1ccc(Nc2ncc(C(F)(F)F)c(NCc3nccnc3N(C)S(C)(=O)=O)n2)cc1 | cell-free assay, competition with immobilised ligand | 0.1 µM | 81
O=C(c1ccc(Nc2ncc(Cl)c(-c3ccc(Cl)s3)n2)cc1)N1CCC(N2CCCC2)CC1 | binding, competition with immobilised ligand | 1 µM | 0.1
O=C(Nc1c[nH]nc1C(=O)NC1CCNCC1)c1cc(F)cc(F)c1 | binding, competition with immobilised ligand | 1 µM | 53
Cc1cnn2ncc(-c3ccnc(N(C)C)n3)c2c1 | binding | 1 µM | 80
Cc1nc(N2CC[C@@H](O)C2)ncc1-c1cc(C(F)(F)F)cc2[nH]ncc12 | binding, competition with immobilised ligand | 1 µM | 100
CN(C)c1nccc(-c2cnc3ncccn23)n1 | binding | 1 µM | 100
COc1ncc2cc3ccccc3nc2c1C#N | cell-free assay, competition with immobilised ligand | 5 µM | 100
c1cnn2ncc(-c3ccnc(N4CCC45COC5)n3)c2c1 | binding | 1 µM | 61
Cc1cc(C)c(-n2ccn3nc(-c4cccnc4)cc23)cc1NC(=O)c1cc(C#N)cc(S(F)(F)(F)(F)F)c1 | cell-free assay, competition with immobilised ligand | 0.1 µM | 94.7
CN(C)c1ncc(F)c(-c2cnn3ncccc23)n1 | binding | 1 µM | 100
O=C(c1ccc(Nc2ncc(Cl)c(-c3cc4ccccc4s3)n2)cc1)N1CCC(N2CCCC2)CC1 | binding, competition with immobilised ligand | 1 µM | 0
COc1ccnn2ncc(-c3ccnc(N(C)C)n3)c12 | binding | 1 µM | 100
C=CC(=O)N1CCC(C(=O)NCC(=O)N2CCN(c3nc(-c4cnc(N)nc4C(F)F)nc(N4CCOCC4)n3)CC2)CC1 | binding, competition with immobilised ligand | 1 µM | 94
N[C@H]1CCN(c2nccc(-c3cnn4ncccc34)n2)C1 | binding | 1 µM | 88
c1cncc(-c2cccc(Nc3nccc(NC4CCCCC4)n3)c2)c1 | binding, competition with immobilised ligand | 10 µM | 21
Cc1cc(NC(=O)c2cccc(S(F)(F)(F)(F)F)c2)cc(-n2ccn3nc(-c4cccnc4)cc23)c1 | cell-free assay, competition with immobilised ligand | 1 µM | 65.9
C[C@H]1CCN(c2nccc(-c3cnn4ncccc34)n2)C1 | binding | 1 µM | 83
